Experimental data reported in ChEMBL document CHEMBL1125422, “Low molecular weight proteins as carriers for renal drug targeting. Preparation of drug-protein conjugates and drug-spacer derivatives and their catabolism in renal cortex homogenates and lysosomal lysates” (J Med Chem, 1992).

Legend:
Rattus norvegicus [1] = species: Rattus norvegicus; experiment: Lysozyme-conjugated prodrugs: in vitro stability in lysosomal lysate at pH 5; type: functional
Procedure, shortened: (§1)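 Lysosomes isolated from pooled male Wistar rat kidney cortex by differential centrifugation, then lysed by 10 freeze–thaw cycles in liquid N2. 100 μL lysate diluted to 1.0 mL with 0.1 M phosphate buffer, pH 5.0 or 7.4. Samples were deproteinized and analysed by RP-HPLC against an internal standard. Parent drug released after 24 h, as a percentage, mean of ≥2 incubations.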

Rattus norvegicus [2] = species: Rattus norvegicus; experiment: Lysozyme-conjugated prodrugs: in vitro stability in buffered plasma at pH 7.4; type: functional
Procedure, shortened: (§2)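 Conjugate incubated 24 h in pH 5.0 buffer, pH 7.4 buffer, or plasma buffered at pH 7.4. Samples were deproteinized with ACN, MeOH or 2 N HCl, centrifuged, and analyzed by RP-HPLC against an internal standard. Release is % parent drug = parent/(parent + derivative) from IS-normalized peak-area ratios, mean of at least two separate incubations.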

Rattus norvegicus [3] = species: Rattus norvegicus; experiment: (§3) Lysozyme-conjugated prodrugs: in vitro stability at pH 7.4; type: functional; procedure, shortened: as §2
Rattus norvegicus [4] = species: Rattus norvegicus; experiment: Lysozyme-conjugated prodrugs: in vitro stability in rat cortical homogenate at pH 5; type: functional
Procedure, shortened: (§4)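 Renal cortices from three male Wistar rats were perfused, pooled, homogenized in 0.3 M sucrose and lysed by 10 freeze–thaw cycles. Conjugate was incubated with 250 μL homogenate in 0.1 M phosphate buffer, pH 5.0 or 7.4, to 1.0 mL for 24 h. Samples were deproteinized and analyzed by HPLC with internal standard. Release is % parent compound, mean of ≥2 incubations.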

Rattus norvegicus [5] = species: Rattus norvegicus; experiment: Lysozyme-conjugated prodrugs: in vitro stability in rat cortical homogenate at pH 7.4; type: functional; procedure, shortened: as §4
Rattus norvegicus [6] = species: Rattus norvegicus; experiment: (§5) Lysozyme-conjugated prodrugs: in vitro stability at pH 5; type: functional; procedure, shortened: as §2
Rattus norvegicus [7] = species: Rattus norvegicus; experiment: Lysozyme-conjugated prodrugs: in vitro stability in lysosomal lysate at pH 7.4; type: functional; procedure, shortened: as §1
Rattus norvegicus [8] = species: Rattus norvegicus; experiment: as §3; type: functional; procedure, shortened: as §2; remark: listed apart in the source
Rattus norvegicus [9] = species: Rattus norvegicus; experiment: as §5; type: functional; procedure, shortened: as §2; remark: listed apart in the source
Rattus norvegicus [10] = species: Rattus norvegicus; experiment: as §3; type: functional; procedure, shortened: as §2; remark: listed apart in the source
Rattus norvegicus [11] = species: Rattus norvegicus; experiment: as §5; type: functional; procedure, shortened: as §2; remark: listed apart in the source
Rattus norvegicus [12] = species: Rattus norvegicus; experiment: as §5; type: ADME; procedure, shortened: as §2
Rattus norvegicus [13] = species: Rattus norvegicus; experiment: as §3; type: functional; procedure, shortened: as §2; remark: listed apart in the source
Rattus norvegicus [14] = species: Rattus norvegicus; experiment: as §3; type: functional; procedure, shortened: as §2; remark: listed apart in the source

In the case of `COc1ccc2c(c1)c(CC(=O)O)c(C)n2C(=O)c1ccc(Cl)cc1`, the Drug release (Rattus norvegicus [1]) is reported as “Stable”, the Drug release (Rattus norvegicus [2]) is reported as “Stable” and the Drug release (Rattus norvegicus [3]) is reported as “Stable”. The Drug release (Rattus norvegicus [4]) was “Stable”, the Drug release (Rattus norvegicus [5]) was “Stable” and the Drug release (Rattus norvegicus [6]) was “Stable”.
For `Nc1ccc2ccccc2c1`, the Drug release (Rattus norvegicus [1]) was “Stable”, the Drug release (Rattus norvegicus [7]) was “Stable” and the Drug release (Rattus norvegicus [3]) was “Stable”. The Drug release (Rattus norvegicus [4]) was “Stable”, the Drug release (Rattus norvegicus [5]) was “Stable” and the Drug release (Rattus norvegicus [6]) was “Stable”.
`COc1ccc2cc([C@H](C)C(=O)O)ccc2c1` [NAPROXEN] was tested, and the Drug release (Rattus norvegicus [1]) was “Stable”, the Drug release (Rattus norvegicus [8]) was 0% and the Drug release (Rattus norvegicus [7]) was “Stable”. For the same molecule, the Drug release (Rattus norvegicus [2]) was “Stable”, the Drug release (Rattus norvegicus [3]) was “Stable” and the Drug release (Rattus norvegicus [9]) was 0%. The Drug release (Rattus norvegicus [4]) was “Stable”, the Drug release (Rattus norvegicus [10]) was 0% and the Drug release (Rattus norvegicus [5]) was “Stable”. For the same molecule, the Drug release (Rattus norvegicus [11]) was 0%, the Drug release (Rattus norvegicus [12]) was 0% and the Drug release (Rattus norvegicus [6]) was “Stable”. It also gave a Drug release (Rattus norvegicus [13]) of 0% and a Drug release (Rattus norvegicus [14]) of 0%.
In the case of `Nc1nc(N)c2nc(-c3ccccc3)c(N)nc2n1`, the Drug release (Rattus norvegicus [3]) is reported as “Stable”, the Drug release (Rattus norvegicus [4]) is reported as “Stable” and the Drug release (Rattus norvegicus [5]) is reported as “Stable”. The Drug release (Rattus norvegicus [6]) was “Stable”.
